Source: article PMC3628437 (Antiviral research, 2013)

How the values were obtained:
Varicella Zoster Virus = conditions: ref Mekler et al., 1969; cited from earlier work
influenza virus = conditions: ref Mekler et al., 1969; cited from earlier work
hepatitis B virus (HBV) = assay: Real-time immune-absorbance PCR; format: cell-based; conditions: for Reduction of HBV virion levels in culture medium / Fold HBV reduction: G2.215 cells; for Reduction of HBV virion levels in culture medium: 5μM; for Fold HBV reduction: 10 μM compound, HBV DNA in culture medium by IA-PCR
HBV virions = format: cell-based, hepatitis B virus; conditions: HepDE19 cells, 5 day treatment
Summary of the method: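 HepDE19 cells (DMEM/F12, 10% FBS, tetracycline-suppressed) were switched to tet-free medium for 5 days, then dosed for 5 days at several concentrations (0.5% DMSO final). Virions from 1ml clarified medium were precipitated with 10% PEG8000 (final), 1 h at 4°C, pelleted and dissolved in TNE pH7.4. Run on non-denaturing 1% agarose to separate virions from naked nucleocapsids, then blotted and hybridized with labeled HBV probe.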

HBV replication [1] = assay: Southern blot of cellular HBV DNA in HepDE19 cells; format: cell-based, hepatitis B virus; conditions: up to 10 μM
Summary of the method: (§1)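 Cytoplasmic core DNA: one 6-well-plate well lysed 10 min at 37°C in Tris-EDTA pH 8.0 with NP40/sucrose. Nuclei removed; capsids PEG8000/NaCl-precipitated 2 h at 4°C, pronase/SDS-digested 1 h at 37°C, phenol-extracted, ethanol-precipitated. Half run on 1.5% agarose, depurinated, denatured, neutralised, blotted and probed with α-32P-UTP HBV probe for RC, DSL and SS forms. HepDE19 tet-free 5 days before dosing; G2.215 kept in G418.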

[2] = tested on: HBV large surface protein (LHBs); assay: Western blot of LHBs-containing HBV particles in G2.215 culture medium; format: cell-based, hepatitis B virus; conditions: G2.215 cells, 10 or 20μM, 6 day treatment
equine herpesvirus-4 = conditions: ref Romanowski et al., 1999; Storey et al., 2002; cited from earlier work
feline herpesvirus-1 = conditions: ref Romanowski et al., 1999; Storey et al., 2002; cited from earlier work
HBV replication [3] = assay: Southern blot of cellular HBV replication intermediates in G2.215 cells; format: cell-based, hepatitis B virus; conditions: any concentration tested
Summary of the method: as §1

## C=Cc1c(C)c2cc3nc(c4c5[n-]c(cc6nc(cc1[n-]2)C(C)=C6CC)c(C)c5C(=O)[C@@H]4C(=O)OC)[C@@H](CCC(=O)O)[C@@H]3C.[Mg+2] [Chlorophyllide]
Varicella Zoster Virus
  Inactivation of virus: inactivate
Influenza virus
  Inactivation of virus: inactivate
Hepatitis B virus (HBV)
  Reduction of HBV virion levels in culture medium: ~ 2 CT
Hepatitis B virus (HBV); 6 days
  Fold HBV reduction: 4 Fold
HBV virions
  Formation and secretion of nucleocapsids: not affected
  Viral particles in cell culture medium: reduces viral particles in the cell culture medium in a dose-dependent manner
HBV replication [1]
  RC or SS DNA levels (cellular HBV DNA): did not repress

## CCCOc1ccc(C(=O)OCCN(CC)CC)cc1N [Proparacaine]
[2]
  Inhibition of secretion of HBV particles containing LHBs in culture medium: 3- to 4 fold
Equine herpesvirus-4
  Inactivation of virus: can inactivate
Hepatitis B virus (HBV)
  Reduction of HBV virion levels in culture medium: ~ 3 CT
Hepatitis B virus (HBV); 6 days
  Fold HBV reduction: 6 Fold
Hepatitis B virus (HBV); Hepatitis B virus, read-out: IC50 against HBV
  IC50: 1000 nM
Feline herpesvirus-1
  Inactivation of virus: can inactivate
HBV replication [3]
  Level of relaxed circular HBV DNA (RC-DNA) versus untreated control: no reduction

## Nc1ccn([C@@H]2CS[C@H](CO)O2)c(=O)n1 [lamivudine]
Hepatitis B virus (HBV); 30μM, 6 days, carrier alone CT ~26 undiluted
  CT of medium from treated G2.215 cells: 30–31 CT

## O=C(c1ccc(OCCN2CCCCC2)cc1)c1c(-c2ccc(O)cc2)sc2cc(O)ccc12 [Raloxifene]
Hepatitis B virus (HBV); 6 days
  Fold HBV reduction: 3.5 Fold

## C[C@@H]1C/C=C/C=C/C=C/C=C/[C@H](O[C@@H]2O[C@H](C)[C@@H](O)[C@H](N)[C@@H]2O)C[C@@H]2O[C@](O)(C[C@@H](O)C[C@H]3O[C@@H]3/C=C/C(=O)O1)C[C@H](O)[C@H]2C(=O)O [Natamycin]
Hepatitis B virus (HBV); 6 days
  Fold HBV reduction: 4 Fold
